Compounds with a hit are over-represented: about 4.9% of the library has one in this group of screens.
CHT PAM: allosterically activates the human high affinity choline transporter. Q9GZV3. B-score at 10 µM. AID 488977. CHT-expressing cells, membrane potential dye, choline EC20; active compounds read high; LV-AA mutant CHT in HEK293 cells. 0.49% of 310,000 active;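 active = initial fluorescence not abnormally high and integrated response B-score, plate-corrected, over 3 SD above library mean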
Target sequence (Q9GZV3 whole entry, looked up): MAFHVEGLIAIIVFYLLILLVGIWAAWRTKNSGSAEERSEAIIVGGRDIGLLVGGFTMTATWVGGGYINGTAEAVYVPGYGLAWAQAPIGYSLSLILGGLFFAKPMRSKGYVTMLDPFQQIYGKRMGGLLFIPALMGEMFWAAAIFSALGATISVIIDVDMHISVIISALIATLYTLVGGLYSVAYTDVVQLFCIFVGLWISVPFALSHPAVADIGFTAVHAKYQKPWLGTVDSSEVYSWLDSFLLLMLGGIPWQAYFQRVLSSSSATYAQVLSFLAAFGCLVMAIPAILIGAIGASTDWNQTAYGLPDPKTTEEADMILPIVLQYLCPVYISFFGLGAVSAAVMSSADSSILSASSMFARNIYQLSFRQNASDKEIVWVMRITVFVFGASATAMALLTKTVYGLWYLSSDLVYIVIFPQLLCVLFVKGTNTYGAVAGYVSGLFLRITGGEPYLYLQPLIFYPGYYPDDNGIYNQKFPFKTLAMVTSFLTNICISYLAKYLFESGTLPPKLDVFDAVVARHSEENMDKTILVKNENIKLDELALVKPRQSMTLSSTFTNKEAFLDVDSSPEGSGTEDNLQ
HSF1 inhib: HSF1 inhibition; NIH3T3-HGL HSE-luciferase, MG132-induced, luminescence 8 h; active compounds read low; 0.77% of 300,000 active; activity change, negative = inhibition, % at 7.5 µM (by protocol);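 active = more than half of replicate wells show activity change below -50%, luminescence cut by over half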;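 also: luciferase reports HSF-1 transcriptional activity via heat shock element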
Lipid droplet: hepatic lipid droplet formation modulation; AML12 mouse hepatocytes, oleate lipid droplets, BODIPY imaging; inhibition, % at 6.5 µM; 0.4% of 240,000 active; AID 1656;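 active = lipid droplet intensity inhibited by at least 50%, with more than 500 cells counted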
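Technique: fluorescence imaging, 20x objective, two fields per well / Assay system: AML12 hepatocytes (mouse) / Measure: % inhibition of lipid droplet signal / Doses: 6.5 µM single-point dosing / Incubation: overnight exposure / Reagent: 100 µM oleic acid challenge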
HSF-1 act: increases HSF-1 driven luciferase reporter signal. NIH3T3-HGL HSF-1 luciferase reporter, MG132, 8 h; 100% = twice DMSO control signal. activation, % at 9 µM. 1.7% of 300,000 active;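 active = mean replicate activation of at least 50% with a set share of replicates each reaching 50%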
CHT inh: human CHT choline transport inhibition | Q9GZV3 | CHT-expressing cells, membrane potential dye, choline response; active compounds read low | B-score at 10 µM | 0.86% of 310,000 active | AID 488975;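 active = B-score over 3 SD under the library average, and starting fluorescence ratio not unusually high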;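 also: choline stimulus applied at its EC90 after an EC20 pre-addition; B-score computed on integrated fluorescence ratio after choline addition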
PHOSPHO1 block: inhibitors of human PHOSPHO1 phosphatase; 1.1% of 290,000 active; AID 1565; recombinant PHOSPHO1, absorbance phosphatase assay; inhibition, % at 13.3 µM; in the data active = inhibition above about 60%
Numbers stand for hits; - = inactive; . = not tested or not shown.

SMILES | CHT PAM | HSF1 inhib | Lipid droplet | HSF-1 act | CHT inh | PHOSPHO1 block
Fc1ccc2nc(Nc3nc4cc5c(cc4s3)OCCO5)sc2c1 | - | - | - | - | - | -
Cc1ccc(NC(=O)C(=O)NCCN2CCN(S(C)(=O)=O)CC2)cc1C | - | - | - | - | - | 61.1
CC(C)c1nc(SCC(=O)Nc2nccs2)c2ccccc2n1 | - | - | - | - | - | -
Cc1csc(NC(=O)c2ccc3ccccc3n2)n1 | - | - | . | 54.7 | - | -
O=[N+]([O-])c1c(NCCCO)cc(Sc2nc3ccccc3s2)c2nonc12 | - | - | . | 271.6 | - | -
Cc1ccc(NC(=O)C2CC(=O)OC23CCOC(C)(C)C3)cc1 (stereo not given) | - | - | - | - | - | -
N#Cc1cc2ccccc2nc1SCC(=O)NC1CC1 | - | - | - | - | - | -
Cc1cc(C)n2cnnc2n1 | - | - | - | - | - | -
CCC(C)Nc1nc(Cl)nc(N(C#N)CN2C(=O)c3ccccc3S2(=O)=O)n1 (stereo not given) | - | - | - | 75.6 | - | -
O=c1c2ccccc2[nH]c(=S)n1CCC1=CCCCC1 | - | - | - | 73 | - | -
CCOc1c(C)cc(S(=O)(=O)NCc2cccnc2)c(C)c1C | - | -56 | - | - | - | -
CC(=O)c1ccc(OCc2cc(C(=O)N(C)Cc3ncc(C)[nH]3)no2)cc1 | - | - | - | - | - | -
O=C(N/N=C/c1ccco1)C1(O)c2ccccc2-c2ccccc21 | - | - | - | 56 | - | -
Cc1c(/C(O)=C2/C(=O)C(=O)N(CCN3CCOCC3)C2c2ccccn2)cnn1-c1ccccc1 (stereo not given) | - | -85.3 | - | - | - | 60.0
O=C(c1c(F)cccc1F)N1CCCC(c2nc(-c3ccc(F)cc3)no2)C1 (stereo not given) | - | - | - | - | - | 61.5
Cc1ccc(O)c(N=Cc2cc(Cc3ccccc3)cc([N+](=O)[O-])c2O)c1 | . | - | - | - | . | -
O=C(N/C(=C/c1ccc(Br)cc1)C(=O)N1CCCC1)c1ccccc1F | - | - | - | - | - | -
N#CCCN(C(=O)c1ccc2c(=O)n3c(nc2c1)CCCCC3)c1ccccc1 | - | - | - | - | - | 64.0
Cc1ccc(NC(=S)NNC(=O)c2c(Cl)c(C)nn2C)cc1 | - | - | - | - | - | 68
Nc1c(-c2ccc(Cl)cc2)cnn1-c1cccc(C(F)(F)F)c1 | - | - | . | - | - | -
CCc1nnc(NC(=O)CSc2nnc(-c3ccoc3C)n2-c2ccccc2)s1 | - | - | . | - | - | -
Cc1ccc(-n2nc3c(=O)n(CCCC(=O)N4CCC(C(N)=O)CC4)nc(C)c3c2C)cc1 | - | -52.2 | - | - | - | -
COC(=O)c1ccc(CSc2nnc3n(Cc4ccccc4OC)c(=O)c4ccccc4n23)o1 | - | - | . | - | - | 73
NC(=O)CC(NC(=O)Cc1ccc(Br)cc1)c1ccc(NCCN2CCCC2)c([N+](=O)[O-])c1 (stereo not given) | - | - | . | - | - | -
S=c1[nH]nc(-c2cc(-c3ccccc3)n[nH]2)n1/N=C/C(Br)=C/c1ccccc1 | - | - | - | 104 | - | -
SMILES | CHT PAM | HSF1 inhib | Lipid droplet | HSF-1 act | CHT inh | PHOSPHO1 block
COc1ccc(NC(=O)C(C)Sc2ccccc2)cc1 (stereo not given) | - | - | - | - | - | 62.5
Cc1ccccc1CN1CCN(c2nc3ccccc3s2)CC1 | - | - | . | 81 | - | -
COc1ccc(CCNC(=O)c2c(O)c3ccccc3n(C)c2=O)cc1 | - | - | - | - | - | .
CN1CCc2c(sc3c2c(=O)n(-c2ccc(Cl)cc2)c2nncn32)C1 | - | -55.1 | . | - | - | -
CCOC(=O)C1CCN(C(=O)C2CCN(S(=O)(=O)c3ccc4ccccc4c3)CC2)CC1 | - | - | - | - | - | -
CNc1nc(-c2ccccc2)nnc1C(F)(F)F | - | - | - | - | - | -
CCN1C(=O)CSc2ccc(C(=O)NCc3ccc(OC)cc3)cc21 | - | - | - | 52.5 | - | -
O=S1(=O)N=C(SCCO)c2ccccc21 | - | - | . | - | - | 92
O=C1c2ccccc2C(=O)N1c1ccc(Br)c2cccnc12 | - | - | - | - | - | -
Cc1ccc(NC(=O)c2c([N+](=O)[O-])c(C(C)(C)C)nn2C)cc1 | - | - | - | - | - | -
CC1CCN(S(=O)(=O)c2ccc3c(c2)c(=O)c(C(=O)N2CCOCC2)cn3C)CC1 | - | - | - | - | - | -
CCOc1ccc(/C=N/NC(=O)c2cc3c(OC)cc(OC)cc3[nH]2)cc1OC | - | - | - | - | - | -

Compound activity deposited in PubChem by several laboratories.
